Source: ChEMBL document CHEMBL4428083, “Mitochondrial-Targeting MET Kinase Inhibitor Kills Erlotinib-Resistant Lung Cancer Cells” (ACS Med Chem Lett, 2016)
Activity calls are given as the source filed them. No cut-off for these calls is given here.

How the values were obtained:
[1] = Drug uptake in mitochondria of erlotinib-resistant human HCC827B cells assessed as R1 gated population at 4 uM after 1 hr by MTR staining based FACS analysis (reference value: >98%); type: ADME
[2] = Drug uptake in mitochondria of erlotinib-resistant human HCC827B cells assessed as R1 gated population at 4 uM after 1 hr by FACS analysis (reference value: >98%); type: ADME
[3] = tested on: HCC827; assay: Cytotoxicity against erlotinib-sensitive human HCC827A cells assessed as reduction in cell viability after 72 hrs by MTT assay; type: functional, cell-based; settings: HCC827, 72 h
Method in brief: (§1)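 Colorimetric tetrazolium assay after 72 h exposure; IC50 derived from viability. Comparisons between compounds by unpaired Student's t test.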

[4] = tested on: HCC827; assay: Cytotoxicity against erlotinib-resistant human HCC827B cells expressing MET assessed as reduction in cell viability after 72 hrs by MTT assay; type: functional, cell-based; settings: HCC827, 72 h; method in brief: as §1
[5] = tested on: TAMH; assay: Cytotoxicity against TAMH assessed as reduction in cell viability after 24 hrs by cell titer glo based luminescence assay; settings: Mus musculus
Method in brief: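 TAMH (TGFα-transformed murine hepatocytes; stable, nontumorigenic, metabolically competent line) exposed to compound for 24 h; IC50 from viability.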

[6] = tested on: HCC827; assay: Induction of apoptosis in erlotinib-resistant human HCC827B cells assessed as increase in cleaved PARP level at 4 uM measured up to 60 hrs by immunoblot analysis; type: functional, cell-based
Method in brief: (§2)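 HCC827B cells treated with 4 μM compound; whole-cell lysates collected at 12, 24, 36, 48 and 60 h and immunoblotted for cleaved PARP and cleaved caspases 3 and 7. Control was untreated cells at 0 h; GAPDH was the loading control.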

[7] = tested on: HCC827; assay: Induction of apoptosis in erlotinib-resistant human HCC827B cells assessed as increase in cleaved caspase 3 level at 4 uM measured up to 60 hrs by immunoblot analysis; type: functional, cell-based; method in brief: as §2
[8] = tested on: HCC827; assay: Induction of apoptosis in erlotinib-resistant human HCC827B cells assessed as increase in cleaved caspase 7 level at 4 uM measured up to 60 hrs by immunoblot analysis; type: functional, cell-based; method in brief: as §2
[9] = Drug uptake in mitochondria of human HeLa cells at 4 uM after 3 hrs by MTR dye/Hoechst 33342 staining based confocal microscopy; type: ADME
Method in brief: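 HeLa cells were exposed to 4 μM compound for 3 h, then stained with MitoTracker Red and Hoechst 33342 and imaged by confocal microscopy. Intrinsic compound green fluorescence (Ex 460, Em 520 nm) was compared for overlap with MTR.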

[10] = tested on: HCC827; assay: Effect on total MET expression level in erlotinib-resistant human HCC827B cells at 4 uM after 1 to 1.5 hrs by immunoblot analysis; type: ADME, cell-based; settings: hcc827, 4 µM
[11] = Effect on total MET expression level in mitochondria isolated from erlotinib-resistant human HCC827B cells at 4 uM after 1 to 1.5 hrs by immunoblot analysis; type: ADME
[12] = biological target: Hepatocyte growth factor receptor (Homo sapiens) (UniProt P08581); assay: Inhibition of MET phosphorylation at Y1234/1235 in erlotinib-resistant human HCC827B cells at 4 uM after 1 to 1.5 hrs by immunoblot analysis
Hepatocyte growth factor receptor (Homo sapiens), sequence (P08581 whole entry): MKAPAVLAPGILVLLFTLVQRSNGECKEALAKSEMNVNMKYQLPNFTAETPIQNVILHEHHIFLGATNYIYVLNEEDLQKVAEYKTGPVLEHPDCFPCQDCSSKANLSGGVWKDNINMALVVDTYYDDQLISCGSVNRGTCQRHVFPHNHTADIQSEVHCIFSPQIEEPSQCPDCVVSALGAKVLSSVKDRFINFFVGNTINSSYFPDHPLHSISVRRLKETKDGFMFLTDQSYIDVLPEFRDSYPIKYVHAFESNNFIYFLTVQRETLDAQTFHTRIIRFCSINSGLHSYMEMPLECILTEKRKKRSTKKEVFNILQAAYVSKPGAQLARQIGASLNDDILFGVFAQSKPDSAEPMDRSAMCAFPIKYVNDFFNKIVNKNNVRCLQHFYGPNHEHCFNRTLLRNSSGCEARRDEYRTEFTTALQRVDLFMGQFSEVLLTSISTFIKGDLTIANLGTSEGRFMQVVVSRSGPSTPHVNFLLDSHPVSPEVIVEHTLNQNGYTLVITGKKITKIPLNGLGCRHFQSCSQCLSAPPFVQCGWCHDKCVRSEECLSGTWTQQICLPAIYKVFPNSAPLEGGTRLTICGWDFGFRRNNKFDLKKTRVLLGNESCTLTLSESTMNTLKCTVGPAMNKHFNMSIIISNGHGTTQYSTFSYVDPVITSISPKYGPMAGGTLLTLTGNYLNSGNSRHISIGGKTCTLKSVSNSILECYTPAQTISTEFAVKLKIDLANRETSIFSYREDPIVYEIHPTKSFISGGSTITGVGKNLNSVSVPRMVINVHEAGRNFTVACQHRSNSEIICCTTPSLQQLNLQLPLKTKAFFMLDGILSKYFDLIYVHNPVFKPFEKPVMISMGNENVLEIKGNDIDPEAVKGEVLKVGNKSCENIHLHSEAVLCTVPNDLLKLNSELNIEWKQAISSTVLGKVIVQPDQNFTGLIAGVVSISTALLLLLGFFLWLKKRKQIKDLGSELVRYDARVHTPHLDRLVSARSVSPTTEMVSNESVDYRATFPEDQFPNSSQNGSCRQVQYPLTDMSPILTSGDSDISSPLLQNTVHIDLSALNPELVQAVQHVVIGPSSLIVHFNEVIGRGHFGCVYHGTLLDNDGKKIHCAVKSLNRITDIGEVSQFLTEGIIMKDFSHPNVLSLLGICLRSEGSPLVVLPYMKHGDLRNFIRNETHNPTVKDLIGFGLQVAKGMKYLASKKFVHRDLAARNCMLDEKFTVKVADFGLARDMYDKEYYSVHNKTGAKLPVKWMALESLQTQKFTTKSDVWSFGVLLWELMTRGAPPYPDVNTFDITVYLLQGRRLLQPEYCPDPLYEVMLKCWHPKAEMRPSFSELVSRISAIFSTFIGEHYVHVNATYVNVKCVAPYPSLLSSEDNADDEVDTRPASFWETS
Method in brief: (§3)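 Whole HCC827B cells, or mitochondria first purified from them, were treated separately with 4 μM compound for 1 and 1.5 h, then immunoblotted for p-MET Y1234/1235. Each lane held 10 μg protein; loading controls were SDHA for mitochondria and actin for whole cells.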

[13] = biological target: Hepatocyte growth factor receptor (Homo sapiens) (UniProt P08581); assay: Inhibition of MET phosphorylation at Y1234/1235 in mitochondria isolated from erlotinib-resistant human HCC827B cells at 4 uM after 1 to 1.5 hrs by immunoblot analysis; method in brief: as §3
[14] = biological target: Hepatocyte growth factor receptor (Homo sapiens) (UniProt P08581); assay: Inhibition of MET phosphorylation at Y1234/1235 in erlotinib-resistant human HCC827B cells at 4 uM after 24 hrs by immunoblot analysis
Method in brief: (§4)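 HCC827B cells exposed to 4 μM compound for 24 h; whole-cell lysates and mitochondria then isolated from treated cells and immunoblotted for p-MET Y1234/1235. Each lane held 10 μg protein; loading controls were actin (whole cells) and SDHA (mitochondria).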

[15] = biological target: Hepatocyte growth factor receptor (Homo sapiens) (UniProt P08581); assay: Inhibition of MET phosphorylation at Y1234/1235 in mitochondria isolated from compound treated erlotinib-resistant human HCC827B cells at 4 uM after 24 hrs by immunoblot analysis; method in brief: as §4
[16] = tested on: HCC827; assay: Cytotoxicity against erlotinib-sensitive human HCC827A cells assessed as cell viability at 1 uM after 72 hrs by MTT assay; type: functional; settings: HCC827, 72 h, read-out: Activity
Method in brief: (§5)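 Colorimetric tetrazolium viability assay with erlotinib at 1 μM; % viability reported, n = 3.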

[17] = tested on: HCC827; assay: Cytotoxicity against erlotinib-resistant human HCC827B cells assessed as cell viability at 1 uM after 72 hrs by MTT assay; type: functional; settings: HCC827, 72 h, read-out: Activity; method in brief: as §5

Row | Compound | Drug uptake [1] [%] | Drug uptake [2] [%] | IC50 [3] [µM] | IC50 [4] [µM] | IC50 [5] [µM] | Activity [6] | Activity [7] | Activity [8] | Drug uptake [9] | Activity [10] | Activity [11] | inhibition [12] | inhibition [13] | inhibition [14] | inhibition [15] | viability at 1 µM [16] [%] | viability at 1 µM [17] [%]
1 | Cc1[nH]c(/C=C2\C(=O)Nc3ccc(S(=O)(=O)Cc4c(Cl)cccc4Cl)cc32)c(C)c1C(=O)NCC[P+](c1ccccc1)(c1ccccc1)c1ccccc1.[Br-] | 95 | 98 | 16.7 | 5.3 | 15.1 | Active | Active | Active | Active | Non-Toxic | Non-Toxic | Active | inactive | Active | Active |  | 
2 | Cc1[nH]c(/C=C2\C(=O)Nc3ccc(S(=O)(=O)Cc4c(Cl)cccc4Cl)cc32)c(C)c1C(=O)N1CCC[C@@H]1CN1CCCC1 [PHA-665752] | 35 |  | 15.7 | 8.9 | 8.9 | Active | Active | Active | Not Active | Non-Toxic | Non-Toxic | Active | inactive |  | Active |  | 
3 | C#Cc1cccc(Nc2ncnc3cc(OCCOC)c(OCCOC)cc23)c1 [ERLOTINIB] |  |  |  |  |  |  |  |  |  |  |  |  |  |  |  | 22.4 | 72.4
